Measurements taken from ChEMBL document CHEMBL1795261, “HIF-1α inhibitors: synthesis and biological evaluation of novel moracin O and P analogues” (Eur J Med Chem, 2011).
Activity calls are given as the source filed them. The rule behind the calls is not given here.

What was measured:
[1] = Cytotoxicity against human Hep3B cells after 24 hrs by MTT assay; type: cell-based, Hep 3B2
[2] = biological target: T1, Hypoxia-inducible factor 1-alpha (Homo sapiens, UniProt Q16665); assay: Inhibition of hypoxia-induced HIF1alpha activation in human Hep3B cells after 16 hrs by HRE-luciferase reporter assay; type: cell-based; settings: hep 3b2
Target sequence in this assay (Q16665 whole entry): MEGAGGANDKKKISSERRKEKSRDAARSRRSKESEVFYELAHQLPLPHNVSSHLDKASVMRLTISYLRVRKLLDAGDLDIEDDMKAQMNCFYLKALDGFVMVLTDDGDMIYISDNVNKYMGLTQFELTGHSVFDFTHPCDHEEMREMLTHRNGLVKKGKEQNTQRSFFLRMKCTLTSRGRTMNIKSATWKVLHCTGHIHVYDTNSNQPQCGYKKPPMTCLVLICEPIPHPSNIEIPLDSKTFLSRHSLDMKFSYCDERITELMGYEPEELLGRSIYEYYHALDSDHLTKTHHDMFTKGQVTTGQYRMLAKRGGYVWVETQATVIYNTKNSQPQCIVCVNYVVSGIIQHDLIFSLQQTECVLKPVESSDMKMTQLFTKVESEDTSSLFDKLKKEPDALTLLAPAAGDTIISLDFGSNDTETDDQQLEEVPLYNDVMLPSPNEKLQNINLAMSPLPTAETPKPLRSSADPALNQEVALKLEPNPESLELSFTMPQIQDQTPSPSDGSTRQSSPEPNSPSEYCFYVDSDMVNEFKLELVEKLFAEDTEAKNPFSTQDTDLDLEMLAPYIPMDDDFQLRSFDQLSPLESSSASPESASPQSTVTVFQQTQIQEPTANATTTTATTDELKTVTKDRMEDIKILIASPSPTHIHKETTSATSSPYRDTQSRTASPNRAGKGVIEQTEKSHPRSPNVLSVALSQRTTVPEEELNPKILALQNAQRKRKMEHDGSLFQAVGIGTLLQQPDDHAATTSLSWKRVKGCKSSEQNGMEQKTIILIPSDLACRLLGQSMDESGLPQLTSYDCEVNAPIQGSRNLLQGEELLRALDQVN

[3] = biological target: T1, Hypoxia-inducible factor 1-alpha; assay: Inhibition of hypoxia-induced HIF1alpha protein accumulation in nucleus of human Hep3B cells after 12 hrs at 10 uM by Western blot analysis; type: functional, cell-based; settings: Hep 3B2
Summary of the method: (§1)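 Hep3B cells were kept under normoxia or hypoxia for 12 h with or without compound. HIF-1α in nuclear extracts was detected by western blot, with the same blot reprobed for topoisomerase-I as loading control. Bands were quantified by image scanning in arbitrary units.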
Target sequence in this assay (Q16665 whole entry, looked up): as the sequence (Q16665 whole entry) above

[4] = biological target: T1, Hypoxia-inducible factor 1-alpha; assay: Inhibition of hypoxia-induced HIF1alpha protein accumulation in nucleus of human Hep3B cells after 12 hrs by Western blot analysis; type: functional, cell-based; settings: Hep 3B2; summary of the method: as §1
Target sequence in this assay (Q16665 whole entry, looked up): as the sequence (Q16665 whole entry) above

[5] = biological target: T1, Hypoxia-inducible factor 1-alpha; assay: Inhibition of HIF1alpha-mediated VEGF production in human Hep3B cells under hypoxic condition after 17.5 hrs by ELISA; type: cell-based; settings: Hep 3B2
Summary of the method: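 Hep3B cells were held under normoxia or hypoxia for 17.5 h with or without compound. Secreted VEGF was then measured by ELISA in the culture supernatant.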
Target sequence in this assay (Q16665 whole entry, looked up): as the sequence (Q16665 whole entry) above

Compound | IC50 [1] [µM] | IC50 [2] [µM] | inhibition [3] | inhibition [4] | inhibition [5]
CC(C)(O)C1Cc2cc3cc(-c4ccccc4)oc3cc2O1 (stereo not drawn) | > 30 | 0.054 |  |  | 
CC1(C)Oc2cc(OC(=O)c3ccc(-c4cccc([N+](=O)[O-])c4)cc3)ccc2CC1O (stereo not drawn) | > 30 | 17.5 |  |  | 
CC1(C)Oc2cc(OC(=O)c3ccc(O)c(O)c3)ccc2CC1O (stereo not drawn) | > 30 | > 30 |  |  | 
COc1ccccc1-c1cc2cc3c(cc2o1)OC(C(C)(C)O)C3 (stereo not drawn) | > 30 | 0.58 |  |  | 
CC(C)(O)C1Cc2ccc(OC(=O)c3ccc(Br)cc3)cc2O1 (stereo not drawn) | > 30 | > 30 |  |  | 
COc1cccc(-c2ccc(C(=O)Oc3ccc4c(c3)OC(C)(C)C(O)C4)cc2)c1 (stereo not drawn) | > 30 | 17.2 |  |  | 
CC1(C)Oc2cc(OC(=O)c3cc(O)cc(O)c3)ccc2CC1O (stereo not drawn) | > 30 | > 30 |  |  | 
CC1(C)Oc2cc3oc(-c4cc(O)cc(O)c4)cc3cc2CC1O (racemic) [(+/-)-MORACIN P] | > 30 | 10.7 |  |  | 
COc1cccc(-c2ccc(C(=O)Oc3ccc4c(c3)OC(C(C)(C)O)C4)cc2)c1 (stereo not drawn) | > 30 | > 30 |  |  | 
CC1(C)Oc2cc(OC(=O)c3ccc(O)cc3)ccc2CC1O (stereo not drawn) | > 30 | > 30 |  |  | 
COc1ccc(-c2cc3cc4c(cc3o2)OC(C(C)(C)O)C4)cc1 (stereo not drawn) | > 30 | 0.11 |  |  | 
CC(C)(O)[C@H]1Cc2cc3cc(-c4ccc(O)cc4)oc3cc2O1 | > 30 | 0.001 | Active | Dose-dependent effect | 
CC(C)(O)C1Cc2cc3cc(-c4cc(F)cc(F)c4)oc3cc2O1 (stereo not drawn) | > 30 | 0.36 |  |  | 
CC(C)(O)C1Cc2ccc(OC(=O)c3cc(O)cc(O)c3)cc2O1 (stereo not drawn) | > 30 | > 30 |  |  | 
CC(C)(O)C1Cc2ccc(OC(=O)c3cc(OCc4ccccc4)cc(OCc4ccccc4)c3)cc2O1 (stereo not drawn) | > 30 | 26.2 |  |  | 
CC(C)(O)C1Cc2cc3cc(-c4cc(O)cc(O)c4)oc3cc2O1 (racemic) [MORACIN O] | > 30 | 0.00676 |  |  | 
Cn1cncc1-c1cc2cc3c(cc2o1)OC(C(C)(C)O)C3 (stereo not drawn) | > 30 | > 0.03 |  |  | 
CC1(C)Oc2cc(OC(=O)c3ccc(-c4cccc(C#N)c4)cc3)ccc2CC1O (stereo not drawn) | > 30 | > 30 |  |  | 

Compound | IC50 [1] [µM] | IC50 [2] [µM] | inhibition [3] | inhibition [4] | inhibition [5]
CCOC(=O)COc1ccc(-c2cc3cc4c(cc3o2)OC(C(C)(C)O)C4)cc1 (stereo not drawn) | > 30 | 0.054 |  |  | 
CC(C)(O)[C@H]1Cc2cc3cc(-c4cc(O)cc(O)c4)oc3cc2O1 |  | 0.00676 |  | Dose-dependent effect | 
CC1(C)Oc2cc(OC(=O)c3ccc(OCc4ccccc4)cc3)ccc2CC1O (stereo not drawn) | > 30 | 12.9 |  |  | 
CC(C)(O)C1Cc2cc3cc(-c4ccncc4)oc3cc2O1 (stereo not drawn) | > 30 | 1.1 |  |  | 
CC(C)(O)C1Cc2cc3cc(-c4ccc(O)cc4)oc3cc2O1 (stereo not drawn) | > 30 | 0.0042 |  | Dose-dependent effect | Dose-dependent effect
CC(C)(O)C1Cc2cc3cc(-c4cccc(O)c4)oc3cc2O1 (stereo not drawn) | > 30 | 0.046 |  |  | 
CC(C)(O)C1Cc2cc3cc(-c4ccc(OCc5ccccc5)cc4)oc3cc2O1 (stereo not drawn) | > 30 | 0.49 |  |  | 
CC1(C)Oc2cc(OC(=O)c3cccc(OCc4ccccc4)c3)ccc2CC1O (stereo not drawn) | > 30 | 5.3 |  |  | 
CC1(C)Oc2cc(OC(=O)c3cc(OCc4ccccc4)cc(OCc4ccccc4)c3)ccc2CC1O (stereo not drawn) | > 30 | 2.6 |  |  | 
CC1(C)Oc2cc(OC(=O)c3ccc(-c4ccc(F)cc4F)cc3)ccc2CC1O (stereo not drawn) | > 30 | 17.6 |  |  | 
CC(C)(O)C1Cc2ccc(OC(=O)c3ccc(-c4cccc([N+](=O)[O-])c4)cc3)cc2O1 (stereo not drawn) | > 30 | > 30 |  |  | 
CC1(C)Oc2cc(OC(=O)c3ccc(OCc4ccccc4)c(OCc4ccccc4)c3)ccc2CC1O (stereo not drawn) | > 30 | 7.3 |  |  | 
Cc1ccc(-c2cc3cc4c(cc3o2)OC(C(C)(C)O)C4)cc1 (stereo not drawn) | > 30 | 0.31 |  |  | 
COc1cc(OC)cc(-c2cc3cc4c(cc3o2)OC(C(C)(C)O)C4)c1 (stereo not drawn) | > 30 | 0.01 |  |  | 
CC1(C)Oc2cc(OC(=O)c3ccc(Br)cc3)ccc2CC1O (stereo not drawn) | > 30 | 16.8 |  |  | 
CC1(C)Oc2cc3oc(-c4cc(O)cc(O)c4)cc3cc2C[C@H]1O [MORACIN P] |  | 0.0107 |  |  | 
COc1cccc(-c2cc3cc4c(cc3o2)OC(C(C)(C)O)C4)c1 (stereo not drawn) | > 30 | 0.007 |  |  | 
